Measured values taken from the M2OR odorant receptor database.
Numbering of substitutions follows the chain as printed.

Experiments:
Details in all cases: stereoisomer not certain
[1] = tested on: T1, O13C8 A19D
T1 sequence (whole entry): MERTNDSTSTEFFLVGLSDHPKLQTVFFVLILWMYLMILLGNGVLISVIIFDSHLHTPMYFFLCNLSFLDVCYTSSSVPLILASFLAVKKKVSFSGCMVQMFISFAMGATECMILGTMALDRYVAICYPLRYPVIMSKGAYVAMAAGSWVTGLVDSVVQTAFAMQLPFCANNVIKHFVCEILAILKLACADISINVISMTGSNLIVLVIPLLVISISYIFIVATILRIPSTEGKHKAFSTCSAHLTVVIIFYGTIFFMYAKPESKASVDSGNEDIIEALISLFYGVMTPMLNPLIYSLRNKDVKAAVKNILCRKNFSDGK
How it was run: (§1)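 Each receptor–molecule pair is labelled responsive or non-responsive (inactive) according to whether the original authors judged the measured signal statistically different from baseline. The data were taken from the main text and supplementary material of published papers and checked for typos and inconsistencies. Assay methods differed by source, with transient luciferase assays in mammalian cell lines being common.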

[2] = tested on: T2, O13C9 H17L V19G L23H
T2 sequence (whole entry): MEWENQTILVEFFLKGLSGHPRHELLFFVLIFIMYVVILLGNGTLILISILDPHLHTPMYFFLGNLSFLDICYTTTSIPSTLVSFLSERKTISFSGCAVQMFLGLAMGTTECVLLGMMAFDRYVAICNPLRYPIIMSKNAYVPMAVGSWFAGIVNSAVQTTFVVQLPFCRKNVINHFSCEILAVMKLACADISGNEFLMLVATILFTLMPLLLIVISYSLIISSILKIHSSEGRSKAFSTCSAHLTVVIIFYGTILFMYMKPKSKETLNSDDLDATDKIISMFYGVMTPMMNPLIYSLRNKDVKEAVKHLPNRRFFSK
How it was run: as §1

[3] = tested on: T3, O13C9 Q6H
T3 sequence (whole entry): T2 sequence (whole entry) with Q6H, L17H, G19V, H23L
How it was run: as §1

[4] = tested on: T4, O13F1 F18S T254M
T4 sequence (whole entry): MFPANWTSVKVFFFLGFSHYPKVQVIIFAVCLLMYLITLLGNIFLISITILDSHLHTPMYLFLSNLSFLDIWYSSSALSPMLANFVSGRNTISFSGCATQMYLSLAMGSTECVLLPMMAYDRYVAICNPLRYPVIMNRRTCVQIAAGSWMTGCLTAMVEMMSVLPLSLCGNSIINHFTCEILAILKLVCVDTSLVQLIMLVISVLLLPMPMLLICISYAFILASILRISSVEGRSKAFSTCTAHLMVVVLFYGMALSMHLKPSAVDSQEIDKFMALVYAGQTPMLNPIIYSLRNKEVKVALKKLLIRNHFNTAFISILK
How it was run: as §1

[5] = tested on: T5, O13F1 F18S
T5 sequence (whole entry): T4 sequence (whole entry) with M254T
How it was run: as §1

[6] = tested on: T6, O13G1 K46I M146L
T6 sequence (whole entry): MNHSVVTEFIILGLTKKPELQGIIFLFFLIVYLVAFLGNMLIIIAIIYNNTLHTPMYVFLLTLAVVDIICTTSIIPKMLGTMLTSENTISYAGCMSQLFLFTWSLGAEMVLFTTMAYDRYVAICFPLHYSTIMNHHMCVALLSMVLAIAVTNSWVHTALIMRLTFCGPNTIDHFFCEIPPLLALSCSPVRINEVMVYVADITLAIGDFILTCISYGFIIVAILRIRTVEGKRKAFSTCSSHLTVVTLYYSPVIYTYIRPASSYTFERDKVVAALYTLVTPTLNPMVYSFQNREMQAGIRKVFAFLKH
How it was run: as §1

[7] = tested on: T7, O13G1
T7 sequence (whole entry): T6 sequence (whole entry) with I46K, I132V, L146M
How it was run: as §1

[8] = tested on: T8, O13H1 Y266S
T8 sequence (whole entry): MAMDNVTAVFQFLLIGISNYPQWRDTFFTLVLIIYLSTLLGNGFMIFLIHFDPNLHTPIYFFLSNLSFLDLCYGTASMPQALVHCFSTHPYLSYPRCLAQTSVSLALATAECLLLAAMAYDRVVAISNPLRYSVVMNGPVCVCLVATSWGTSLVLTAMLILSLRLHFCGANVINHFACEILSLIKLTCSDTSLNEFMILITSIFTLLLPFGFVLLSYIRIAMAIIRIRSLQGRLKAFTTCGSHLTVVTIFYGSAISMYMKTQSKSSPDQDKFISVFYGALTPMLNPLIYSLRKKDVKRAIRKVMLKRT
How it was run: as §1

[9] = tested on: T9, O13J1
T9 sequence (whole entry): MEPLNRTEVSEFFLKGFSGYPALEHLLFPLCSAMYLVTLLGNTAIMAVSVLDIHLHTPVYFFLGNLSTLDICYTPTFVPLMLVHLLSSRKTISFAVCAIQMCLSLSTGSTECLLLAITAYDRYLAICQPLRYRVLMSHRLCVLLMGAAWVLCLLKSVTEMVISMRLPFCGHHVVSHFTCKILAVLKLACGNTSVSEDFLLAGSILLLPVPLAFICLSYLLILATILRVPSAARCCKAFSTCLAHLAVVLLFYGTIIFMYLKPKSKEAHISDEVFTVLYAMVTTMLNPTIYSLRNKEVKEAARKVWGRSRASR
How it was run: as §1

[10] = tested on: T10, O14A2 I133V
T10 sequence (whole entry): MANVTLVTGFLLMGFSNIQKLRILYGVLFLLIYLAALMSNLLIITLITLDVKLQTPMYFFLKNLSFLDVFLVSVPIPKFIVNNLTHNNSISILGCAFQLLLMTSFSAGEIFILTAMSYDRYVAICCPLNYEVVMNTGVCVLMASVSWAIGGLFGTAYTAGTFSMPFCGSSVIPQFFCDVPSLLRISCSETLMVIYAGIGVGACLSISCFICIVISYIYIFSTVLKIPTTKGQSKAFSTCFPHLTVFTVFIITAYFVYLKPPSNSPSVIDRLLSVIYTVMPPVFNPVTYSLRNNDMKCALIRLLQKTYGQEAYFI
How it was run: as §1

[11] = tested on: T11, O14CZ
T11 sequence (whole entry): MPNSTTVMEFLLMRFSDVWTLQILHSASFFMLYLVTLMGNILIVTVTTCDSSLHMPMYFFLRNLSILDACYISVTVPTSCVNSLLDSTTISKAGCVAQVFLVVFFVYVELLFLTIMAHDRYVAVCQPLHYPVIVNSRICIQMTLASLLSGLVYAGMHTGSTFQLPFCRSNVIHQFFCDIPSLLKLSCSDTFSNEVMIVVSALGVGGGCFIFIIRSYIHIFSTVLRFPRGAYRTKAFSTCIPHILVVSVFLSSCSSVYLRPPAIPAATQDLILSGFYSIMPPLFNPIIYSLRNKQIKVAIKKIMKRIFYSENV
How it was run: as §1

[12] = tested on: T12, O14I1 V36A D50N Y216C
T12 sequence (whole entry): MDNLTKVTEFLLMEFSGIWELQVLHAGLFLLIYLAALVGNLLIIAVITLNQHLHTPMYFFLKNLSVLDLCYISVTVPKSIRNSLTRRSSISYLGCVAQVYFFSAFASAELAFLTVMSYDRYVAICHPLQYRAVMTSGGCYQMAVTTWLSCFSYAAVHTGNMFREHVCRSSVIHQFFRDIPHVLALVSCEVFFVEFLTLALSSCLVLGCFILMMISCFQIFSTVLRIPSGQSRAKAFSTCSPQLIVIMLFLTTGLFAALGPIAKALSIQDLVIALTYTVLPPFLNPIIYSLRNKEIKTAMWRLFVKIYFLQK
How it was run: as §1

[13] = tested on: T13, O14J1 N3Y
T13 sequence (whole entry): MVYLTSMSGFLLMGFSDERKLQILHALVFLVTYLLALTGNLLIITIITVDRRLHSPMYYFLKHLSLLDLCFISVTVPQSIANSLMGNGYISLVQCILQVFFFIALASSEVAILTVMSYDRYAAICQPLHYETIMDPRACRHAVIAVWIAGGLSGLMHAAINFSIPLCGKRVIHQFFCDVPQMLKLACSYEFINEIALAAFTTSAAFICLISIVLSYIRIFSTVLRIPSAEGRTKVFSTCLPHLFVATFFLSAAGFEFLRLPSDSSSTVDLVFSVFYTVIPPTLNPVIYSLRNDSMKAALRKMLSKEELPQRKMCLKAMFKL
How it was run: as §1

[14] = tested on: T14, O14K1 D119Y
T14 sequence (whole entry): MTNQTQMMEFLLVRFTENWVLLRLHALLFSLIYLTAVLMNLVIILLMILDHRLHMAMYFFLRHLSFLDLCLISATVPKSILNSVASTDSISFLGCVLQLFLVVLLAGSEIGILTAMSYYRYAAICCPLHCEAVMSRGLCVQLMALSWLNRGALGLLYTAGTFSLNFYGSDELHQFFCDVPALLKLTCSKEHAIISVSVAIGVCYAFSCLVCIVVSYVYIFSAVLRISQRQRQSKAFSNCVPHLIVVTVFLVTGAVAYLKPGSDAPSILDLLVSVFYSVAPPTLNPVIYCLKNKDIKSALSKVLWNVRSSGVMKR
How it was run: as §1

[15] = tested on: T15, O2A25
T15 sequence (whole entry): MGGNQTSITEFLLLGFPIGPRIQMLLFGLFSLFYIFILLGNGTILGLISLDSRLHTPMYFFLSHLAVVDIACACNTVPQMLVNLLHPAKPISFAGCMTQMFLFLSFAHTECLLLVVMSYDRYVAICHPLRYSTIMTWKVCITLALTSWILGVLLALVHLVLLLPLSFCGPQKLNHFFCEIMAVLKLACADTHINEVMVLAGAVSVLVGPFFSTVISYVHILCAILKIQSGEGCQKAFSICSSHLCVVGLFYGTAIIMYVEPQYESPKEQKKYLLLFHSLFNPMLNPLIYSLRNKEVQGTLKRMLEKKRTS
How it was run: as §1

[16] = tested on: T16, O2AE1
T16 sequence (whole entry): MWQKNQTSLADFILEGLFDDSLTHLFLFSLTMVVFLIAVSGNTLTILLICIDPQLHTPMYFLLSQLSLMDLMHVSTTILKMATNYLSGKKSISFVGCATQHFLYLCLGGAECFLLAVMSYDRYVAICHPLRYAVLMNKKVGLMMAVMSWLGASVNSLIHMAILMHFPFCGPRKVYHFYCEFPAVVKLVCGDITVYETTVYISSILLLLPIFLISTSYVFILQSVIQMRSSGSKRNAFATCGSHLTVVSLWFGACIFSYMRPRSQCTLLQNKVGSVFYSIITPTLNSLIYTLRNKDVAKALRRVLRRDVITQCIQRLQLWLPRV
How it was run: as §1

[17] = tested on: T17, O2AJ1
T17 sequence (whole entry): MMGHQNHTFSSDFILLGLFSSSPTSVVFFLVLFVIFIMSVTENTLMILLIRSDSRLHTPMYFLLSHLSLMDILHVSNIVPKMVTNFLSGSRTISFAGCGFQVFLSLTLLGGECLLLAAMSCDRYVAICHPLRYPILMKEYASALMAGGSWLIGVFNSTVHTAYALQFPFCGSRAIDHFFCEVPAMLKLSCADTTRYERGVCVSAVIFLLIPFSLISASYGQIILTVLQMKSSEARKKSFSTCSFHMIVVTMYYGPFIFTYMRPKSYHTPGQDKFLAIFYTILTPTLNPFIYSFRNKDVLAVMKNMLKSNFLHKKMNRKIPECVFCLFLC
How it was run: as §1

[18] = tested on: T18, O2AK2 S99N
T18 sequence (whole entry): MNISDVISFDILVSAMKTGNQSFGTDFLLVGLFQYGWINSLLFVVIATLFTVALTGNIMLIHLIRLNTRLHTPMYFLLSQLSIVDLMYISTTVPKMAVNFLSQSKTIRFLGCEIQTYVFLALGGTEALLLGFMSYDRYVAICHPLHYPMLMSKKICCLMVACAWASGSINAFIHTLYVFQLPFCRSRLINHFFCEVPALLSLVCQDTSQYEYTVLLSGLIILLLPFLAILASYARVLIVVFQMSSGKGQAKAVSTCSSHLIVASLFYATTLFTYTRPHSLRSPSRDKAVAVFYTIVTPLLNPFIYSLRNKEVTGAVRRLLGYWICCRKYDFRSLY
How it was run: as §1

[19] = tested on: T19, O1440
T19 sequence (whole entry): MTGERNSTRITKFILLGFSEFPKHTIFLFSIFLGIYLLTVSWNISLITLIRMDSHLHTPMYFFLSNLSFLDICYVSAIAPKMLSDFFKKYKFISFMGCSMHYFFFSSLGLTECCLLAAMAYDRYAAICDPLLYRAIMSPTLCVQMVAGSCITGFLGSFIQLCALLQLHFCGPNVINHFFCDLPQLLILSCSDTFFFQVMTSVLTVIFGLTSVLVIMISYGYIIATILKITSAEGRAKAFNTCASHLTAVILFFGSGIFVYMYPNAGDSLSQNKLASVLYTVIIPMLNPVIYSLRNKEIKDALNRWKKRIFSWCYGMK
How it was run: as §1

[20] = tested on: T20, O1440; remark: listed apart in the source
T20 sequence (whole entry): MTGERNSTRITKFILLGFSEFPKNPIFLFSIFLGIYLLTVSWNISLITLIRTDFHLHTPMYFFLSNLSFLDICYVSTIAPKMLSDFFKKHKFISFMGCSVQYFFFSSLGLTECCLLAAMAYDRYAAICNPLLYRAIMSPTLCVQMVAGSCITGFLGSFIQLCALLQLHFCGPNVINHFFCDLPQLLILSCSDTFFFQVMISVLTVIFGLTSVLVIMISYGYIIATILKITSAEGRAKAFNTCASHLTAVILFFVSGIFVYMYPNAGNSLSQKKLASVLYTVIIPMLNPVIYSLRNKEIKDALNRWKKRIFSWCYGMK
How it was run: as §1

Measured: odorant receptor agonist call

CCCC(S)CCOC(C)=O (stereo unspecified)
not listed: [19] | [20]
inactive: all other assays above

CCC(=O)OCC(C)(C)OC(C)C1CCCC(C)(C)C1 (stereo unspecified)
inactive: [19] | [20]

CCCCCCCCCCCCCC(C)=O
active: [20]
inactive: [19]

CC1CC=CCCCCCCCCCC(=O)C1 (stereo unspecified)
active: [19] | [20]

O=C1CCCCCCCCCCCCCC1
active: [19] | [20]
